From ChEMBL document CHEMBL1127562, “N-substituted spirosuccinimide, spiropyridazine, spiroazetidine, and acetic acid aldose reductase inhibitors derived from isoquinoline-1,3-diones. 2” (J Med Chem, 1994) come the findings set out here.

Molecules are shown by their SMILES. Calls of active or inactive are those of the source. The rule behind the calls is not given here.

Test [1] concerns the target Aldo-keto reductase family 1 member B1 (Bos taurus) (UniProt P16116). Kind of test: Inhibition of aldose reductase activity in partially purified bovine lens preparation at 10e-5 M. Put shortly:
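Partially purified bovine lens aldose reductase. Reduction of DL-glyceraldehyde substrate followed spectrophotometrically. Activity expressed as average inhibition at the tested concentrations, 1×10^-5, 1×10^-6, 1×10^-7 and 4×10^-6 M as printed; IC50 in M where given.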

The test system of test [2] is Rattus norvegicus. Kind of test: Tested for in vivo inhibition of galactitol accumulation in the sciatic nerve of galactose-fed rats at the dose of 56.1 (mg/kg/day). The format is functional. The method in brief: (§1)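 Rats fed a 20% galactose diet for 4 days, with test compound given in the diet at the stated daily dose (mg/kg/day). Read-out is inhibition of galactitol (polyol) accumulation in sciatic nerve. Values are % inhibition, mean ± SEM of six animals; p < 0.01 unless marked (some p < 0.05). NS = no significant inhibition of polyol accumulation. Tolrestat was the reference standard.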

Test [3] concerns Rattus norvegicus. Kind of test: Tested for in vivo inhibition of galactitol accumulation in the lens of galactose-fed rats at the dose of 56.1 (mg/kg/day). The format is functional, Lens of camera-type eye. Put shortly: (§2)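 Galactosemic rats were fed 20% galactose for 4 days, with the compound mixed into the diet. […] galactitol accumulation was measured, and activity is given as % inhibition at the stated daily dose (mg/kg/day). Values are mean ± SEM of six animals; p < 0.01 unless indicated. NS means no significant inhibition of polyol accumulation.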

Test [4] concerns Rattus norvegicus. Kind of test: Tested for in vivo inhibition of galactitol accumulation in the sciatic nerve of galactose-fed rats at the dose of 1.0 (mg/kg/day). The format is functional. The method in brief: (§3)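 Rats were given a 20% galactose diet for 4 days, with the test compound administered in the diet. Sciatic nerve galactitol accumulation was measured, and activity is given as % inhibition at the stated daily dose (mg/kg/day). Values are mean ± SEM, n = 6 animals; p < 0.01 unless indicated. NS means no significant inhibition of polyol accumulation.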

The subject of test [5] is Rattus norvegicus. Kind of test: Tested for in vivo inhibition of galactitol accumulation in the sciatic nerve of galactose-fed rats at the dose of 26.8 (mg/kg/day). The format is functional. Put shortly:
as §3

The test system of test [6] is Rattus norvegicus. Briefly: Tested for in vivo inhibition of galactitol accumulation in the lens of galactose-fed rats at the dose of 85 (mg/kg/day). The format is functional, Lens of camera-type eye. The method in brief: as §2
In test [7] the test system is Rattus norvegicus. Briefly: Tested for in vivo inhibition of galactitol accumulation in the sciatic nerve of galactose-fed rats at the dose of 85 (mg/kg/day). The format is functional. The method in brief:
as §1

Test [8] deals with Rattus norvegicus. Kind of test: Tested for in vivo inhibition of galactitol accumulation in the lens of galactose-fed rats at the dose of 26.8 (mg/kg/day); NS=Not significant. The format is functional, organism-based. Conditions: Lens of camera-type eye.
Test [9] deals with Rattus norvegicus. Briefly: Tested for in vivo inhibition of galactitol accumulation in the sciatic nerve of galactose-fed rats at the dose of 48 (mg/kg/day). The format is functional. The method in brief:
as §1

Test [10] has as its system Rattus norvegicus. Briefly: Tested for in vivo inhibition of galactitol accumulation in the lens of galactose-fed rats at the dose of 48 (mg/kg/day). The format is functional, Lens of camera-type eye.
The subject of test [11] is Rattus norvegicus. Kind of test: Tested for in vivo inhibition of galactitol accumulation in the lens of galactose-fed rats at the dose of 4.7 (mg/kg/day); NS=Not significant. The format is functional, organism-based. The conditions noted are these: Lens of camera-type eye.
Test [12] concerns Rattus norvegicus. Kind of test: Tested for in vivo inhibition of galactitol accumulation in the sciatic nerve of galactose-fed rats at the dose of 4.7 (mg/kg/day). The format is functional. Put shortly:
as §3

Test [13] relates to Rattus norvegicus. Briefly: Tested for in vivo inhibition of galactitol accumulation in the sciatic nerve of galactose-fed rats at the dose of 24.5 (mg/kg/day). The format is functional. The method in brief:
as §3

Test [14] has as its system Rattus norvegicus. Briefly: Tested for in vivo inhibition of galactitol accumulation in the lens of galactose-fed rats at the dose of 24.5 (mg/kg/day); NS=Not significant. The format is functional, organism-based. The conditions noted are these: Lens of camera-type eye.
Test [15] deals with Rattus norvegicus. Briefly: Tested for in vivo inhibition of galactitol accumulation in the sciatic nerve of galactose-fed rats at the dose of 47 (mg/kg/day). The format is functional. The method in brief:
as §3

Test [16] deals with Rattus norvegicus. Briefly: Tested for in vivo inhibition of galactitol accumulation in the lens of galactose-fed rats at the dose of 47 (mg/kg/day); NS=Not significant. Conditions: Lens of camera-type eye. The format is functional, organism-based.
Test [17] has as its system Rattus norvegicus. Briefly: Tested for in vivo inhibition of galactitol accumulation in the lens of galactose-fed rats at the dose of 25.9 (mg/kg/day); NS=Not significant. The format is functional, organism-based. The conditions noted are these: Lens of camera-type eye.
The subject of test [18] is Rattus norvegicus. Briefly: Tested for in vivo inhibition of galactitol accumulation in the sciatic nerve galactose-fed rats at the dose of 25.9 (mg/kg/day). The format is functional. The method in brief: as §3
In test [19] the test system is Rattus norvegicus. Briefly: Tested for in vivo inhibition of galactitol accumulation in the lens of galactose-fed rats at the dose of 10.5 (mg/kg/day); NS=Not significant. The format is functional, organism-based. The conditions noted are these: Lens of camera-type eye.
Test [20] concerns Rattus norvegicus. Briefly: Tested for in vivo inhibition of galactitol accumulation in the lens of galactose-fed rats at the dose of 49 (mg/kg/day). The format is functional, Lens of camera-type eye.
The test system of test [21] is Rattus norvegicus. Kind of test: Tested for in vivo inhibition of galactitol accumulation in the sciatic nerve of galactose-fed rats at the dose of 49 (mg/kg/day). The format is functional. Put shortly: as §1
In test [22] the test system is Rattus norvegicus. Kind of test: Tested for in vivo inhibition of galactitol accumulation in the sciatic nerve of galactose-fed rats at the dose of 24.4 (mg/kg/day). The format is functional. The method in brief: as §3
Test [23] relates to Rattus norvegicus. Kind of test: Tested for in vivo inhibition of galactitol accumulation in the lens of galactose-fed rats at the dose of 24.4 (mg/kg/day); NS=Not significant. The format is functional, organism-based. Conditions: Lens of camera-type eye.
Test [24] relates to Rattus norvegicus. Kind of test: Tested for in vivo inhibition of galactitol accumulation in the sciatic nerve of galactose-fed rats at the dose of 27.1 (mg/kg/day). The format is functional. Put shortly:
as §3

The subject of test [25] is Rattus norvegicus. Briefly: Tested for in vivo inhibition of galactitol accumulation in the lens of galactose-fed rats at the dose of 27.1 (mg/kg/day). The format is functional, Lens of camera-type eye.
The subject of test [26] is Rattus norvegicus. Briefly: Tested for in vivo inhibition of galactitol accumulation in the lens of galactose-fed rats at the dose of 1.1 (mg/kg/day); NS=Not significant. The format is functional, organism-based. Conditions: Lens of camera-type eye.
Test [27] has as its system Rattus norvegicus. Kind of test: Tested for in vivo inhibition of galactitol accumulation in the sciatic nerve of galactose-fed rats at the dose of 1.1 (mg/kg/day). The format is functional. The method in brief:
as §3

Regarding `NN1C(=O)CC2(C1=O)C(=O)N(Cc1ccc(Br)cc1F)C(=O)c1ccccc12` (stereo not given), the inhibition (in general, the relative decrease from the control value, in per cent) in test [1] is “inactive”. For the same compound, the values for the Inhibition in test [2] and in [3] were 72% and 82%, respectively.
Take `CN1C(=O)CC2(C1=O)C(=O)N(Cc1ccc(Br)cc1F)C(=O)c1ccc(F)cc12` (stereo not given): in test [1], the inhibition entry was “inactive”. In addition, the Inhibition (usually how much of the control response was suppressed) in [4] turned out to be 28%.
In turn, `COC(=O)NC(=O)CC1C(=O)N(C)C(=O)c2ccccc21` (stereo not given) displayed an inhibition in [1] of 61%. Moreover, the Inhibition stood at 21% in test [5], 37% in test [6] and 59% in [7]. Further, the inhibition result in test [8] is “inactive”.
For the compound `O=C1c2ccccc2C2(CC(=O)N(N=C3CCCC3)C2=O)C(=O)N1Cc1ccc(Br)cc1F` (stereo not given), the Inhibition in test [9] is listed as 82%; in test [10] it was 76%; in test [12], 86%. Besides, the inhibition entry in [1] and in test [11] was “inactive” in each case.
Turning to `CCOC(=O)NC(=O)CC1C(=O)N(C)C(=O)c2ccc(Cl)cc21` (stereo not given), the inhibition entry in [1] and in test [14] was “inactive” in each case. In [13], this compound gave an Inhibition of 21%.
In turn, `COC(=O)NC(=O)CC1C(=O)N(C)C(=O)c2ccc(F)cc21` (stereo not given) displayed an inhibition in test [1] of 71%. In [15], this compound came in with an Inhibition of 58%. For the same compound, in [16], the inhibition entry was “inactive”.
In test [1], `COC(=O)NC(=O)CC1C(=O)N(Cc2ccc(Br)cc2F)C(=O)c2ccc(F)cc21` (stereo not given) returned an inhibition of 55%. The inhibition result in test [17] was “inactive”. The compound further came in with an Inhibition in test [18] of 78%.
Turning to `CN1C(=O)c2ccc(Cl)cc2C2(CC(=O)N2)C1=O` (stereo not given), in test [19], the inhibition entry was “inactive”. Besides, the Inhibition in test [20] was found to be 66%; in test [21], 87%.
Consider `COC(=O)NC(=O)CC1C(=O)N(C)C(=O)c2ccc(Br)cc21` (stereo not given), for which the inhibition in test [1] came out at 82%. In test [22], this compound showed an Inhibition of 68%. Besides, the inhibition entry in test [23] was “inactive”.
For `CC(C)=NN1C(=O)CC2(C(=O)N(Cc3ccc(Br)cc3F)C(=O)c3ccc(F)cc32)C1=O` (stereo not given), the Inhibition came out at 84% in [24], 58% in [25] and 47% in [27]. Moreover, the inhibition entry in test [1] and in [26] was “inactive” in each case.
